# ChEMBL document CHEMBL3797060, “Discovery of 5-Chloro-1-(5-chloro-2-(methylsulfonyl)benzyl)-2-imino-1,2-dihydropyridine-3-carboxamide (TAK-259) as a Novel, Selective, and Orally Active α1D Adrenoceptor Antagonist with Antiurinary Frequency Effects: Reducing Human Ether-a-go-go-Related Gene (hERG) Liabilities” (J Med Chem, 2016)
# Assays:
# [1] = Clearance in human liver microsomes at 1 uM after 15 to 30 mins by LC/MS/MS analysis; assay type: ADME; settings: read-out: CLH
# Summary of the method: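 Incubated with 0.2 mg/mL microsomal protein in 50 mM potassium phosphate, pH 7.4. Reaction started with an NADPH-generating system (MgCl2, glucose-6-phosphate, β-NADP+, G6P dehydrogenase). Stopped with acetonitrile at 15 and 30 min, then analysed for remaining compound. Metabolic velocity taken as the slope of the concentration-time plot.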
# CYP3A4 = CYP3A4 (Homo sapiens, UniProt P08684); experiment: Reversible inhibition of CYP3A4 in human liver microsomes at 10 uM using midazolam as substrate incubated for 10 mins by LC/MS/MS analysis; assay type: ADME; settings: probe midazolam
# Summary of the method: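 Midazolam incubated with 0.1 mg/mL microsomes and test compound at 37 °C. Stopped with acetonitrile/water and centrifuged. 1'-Hydroxymidazolam peak measured in the supernatant.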
# [2] = Permeability of compound at pH 7.4 by PAMPA; assay type: ADME; settings: read-out: permeability
# [3] = target: Voltage-gated inwardly rectifying potassium channel KCNH2 (Homo sapiens, UniProt Q12809); experiment: Inhibition of human ERG channel expressed in CHO cells assessed as peak tail current at 10 uM incubated for 5 mins by patch-clamp assay; assay type: cell-based; settings: cho, 5 min, 10 µM
# Summary of the method: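 CHO cells stably expressing hERG, grown at 32 °C, 5% CO2 in Ham's F-12 with 10% FBS and 500 µg/mL Geneticin. Population patch clamp with PBS (Ca/Mg) outside, KCl/MgCl2/EGTA/HEPES pH 7.3 inside, amphotericin B perforation. Holding −80 mV, step to 40 mV 2 s, then −50 mV 2 s. Peak tail current taken before and after 5 min compound exposure, inhibition = 100 − post/pre×100, n = 3 or 4.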
# Sequence of CYP3A4 (P08684 whole entry): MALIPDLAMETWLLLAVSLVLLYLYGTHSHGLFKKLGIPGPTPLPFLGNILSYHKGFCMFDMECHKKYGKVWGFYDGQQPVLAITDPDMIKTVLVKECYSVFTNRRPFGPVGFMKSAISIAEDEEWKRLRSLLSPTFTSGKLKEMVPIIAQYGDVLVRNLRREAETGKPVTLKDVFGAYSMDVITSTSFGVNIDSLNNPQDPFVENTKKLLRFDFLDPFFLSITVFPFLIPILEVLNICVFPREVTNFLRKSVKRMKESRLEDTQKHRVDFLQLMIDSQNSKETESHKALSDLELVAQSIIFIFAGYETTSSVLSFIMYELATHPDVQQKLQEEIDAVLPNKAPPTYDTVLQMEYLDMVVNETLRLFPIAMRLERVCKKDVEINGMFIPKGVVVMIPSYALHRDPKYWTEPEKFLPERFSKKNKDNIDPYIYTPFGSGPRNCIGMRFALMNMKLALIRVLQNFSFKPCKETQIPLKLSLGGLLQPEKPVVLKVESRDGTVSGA
# Sequence of Voltage-gated inwardly rectifying potassium channel KCNH2 (Q12809 whole entry): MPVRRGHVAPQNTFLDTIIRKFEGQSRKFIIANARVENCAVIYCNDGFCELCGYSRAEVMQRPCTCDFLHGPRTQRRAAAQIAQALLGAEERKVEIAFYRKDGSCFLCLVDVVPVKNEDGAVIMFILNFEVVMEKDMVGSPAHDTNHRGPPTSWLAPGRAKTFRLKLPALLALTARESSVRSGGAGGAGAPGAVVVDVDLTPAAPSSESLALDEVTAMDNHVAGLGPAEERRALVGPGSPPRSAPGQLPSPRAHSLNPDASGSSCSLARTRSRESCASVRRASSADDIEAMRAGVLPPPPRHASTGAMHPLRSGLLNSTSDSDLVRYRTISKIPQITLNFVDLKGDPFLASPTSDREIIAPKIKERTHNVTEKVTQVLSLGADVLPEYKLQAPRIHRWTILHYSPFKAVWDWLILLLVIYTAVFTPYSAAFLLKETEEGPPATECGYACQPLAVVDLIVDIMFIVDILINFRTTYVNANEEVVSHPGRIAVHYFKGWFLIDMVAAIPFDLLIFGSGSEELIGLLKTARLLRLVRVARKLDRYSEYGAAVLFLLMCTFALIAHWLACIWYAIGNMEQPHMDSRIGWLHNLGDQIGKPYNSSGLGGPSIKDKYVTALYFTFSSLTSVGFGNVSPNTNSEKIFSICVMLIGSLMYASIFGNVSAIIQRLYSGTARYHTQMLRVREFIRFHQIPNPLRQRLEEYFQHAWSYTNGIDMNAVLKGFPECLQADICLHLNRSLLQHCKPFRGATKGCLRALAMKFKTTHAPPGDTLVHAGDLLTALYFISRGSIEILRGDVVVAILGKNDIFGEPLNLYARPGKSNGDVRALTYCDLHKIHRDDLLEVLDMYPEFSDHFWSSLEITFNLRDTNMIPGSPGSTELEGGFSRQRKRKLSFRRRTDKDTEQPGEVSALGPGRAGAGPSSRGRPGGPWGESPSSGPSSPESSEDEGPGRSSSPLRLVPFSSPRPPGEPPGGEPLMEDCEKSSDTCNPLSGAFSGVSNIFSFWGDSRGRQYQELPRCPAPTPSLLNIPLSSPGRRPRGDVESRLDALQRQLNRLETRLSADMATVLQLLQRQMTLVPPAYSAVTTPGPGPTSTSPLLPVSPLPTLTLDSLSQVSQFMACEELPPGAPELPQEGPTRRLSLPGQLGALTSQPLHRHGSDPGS
smiles,measurement,setting,value
Cl.N=c1c(C(N)=O)cc(Cl)cn1Cc1cccc(Cl)c1,microsomal CLint at 1 µM,[1],3 µL/min/mg
same,"inhibition at 10 min, 10 µM",CYP3A4,-1.6%
same,Papp,[2],11.6 ×10⁻⁶ cm/s
same,inhibition (INH),[3],47%
